Source: PubChem BioAssay AID652011 (Sanford-Burnham Center for Chemical Genomics, 2013)
Where “and” joins values, the source holds several entries; their conditions need not be identical. Equal values may be shown once.

molecular target: Hypoxia-inducible factor 1-alpha (Homo sapiens) (UniProt Q16665); experiment: HIF-1a and HIF-2a reporter inhibitors, SAR follow-up, cell-based, luminescence, MIAPaCa-2, 786-0, panel (AID 652011); conditions: MIAPaCa-2/PANC HIF reporter, luciferase luminescence, desferoxamine, overnight, HIF1a, run 1; at 99 µM (top of the series)
How it was run: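 Also added: desferoxamine added before compound. Dosing: compounds from 10 mM and 0.3125 mM stocks, 1% DMSO final. Timing: overnight seeding and compound exposure, 37 °C, 5% CO2, 10-min detection. Detection: luciferase luminescence with One-Glo reagent.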

Sequence of Hypoxia-inducible factor 1-alpha (Homo sapiens) (Q16665 whole entry, looked up): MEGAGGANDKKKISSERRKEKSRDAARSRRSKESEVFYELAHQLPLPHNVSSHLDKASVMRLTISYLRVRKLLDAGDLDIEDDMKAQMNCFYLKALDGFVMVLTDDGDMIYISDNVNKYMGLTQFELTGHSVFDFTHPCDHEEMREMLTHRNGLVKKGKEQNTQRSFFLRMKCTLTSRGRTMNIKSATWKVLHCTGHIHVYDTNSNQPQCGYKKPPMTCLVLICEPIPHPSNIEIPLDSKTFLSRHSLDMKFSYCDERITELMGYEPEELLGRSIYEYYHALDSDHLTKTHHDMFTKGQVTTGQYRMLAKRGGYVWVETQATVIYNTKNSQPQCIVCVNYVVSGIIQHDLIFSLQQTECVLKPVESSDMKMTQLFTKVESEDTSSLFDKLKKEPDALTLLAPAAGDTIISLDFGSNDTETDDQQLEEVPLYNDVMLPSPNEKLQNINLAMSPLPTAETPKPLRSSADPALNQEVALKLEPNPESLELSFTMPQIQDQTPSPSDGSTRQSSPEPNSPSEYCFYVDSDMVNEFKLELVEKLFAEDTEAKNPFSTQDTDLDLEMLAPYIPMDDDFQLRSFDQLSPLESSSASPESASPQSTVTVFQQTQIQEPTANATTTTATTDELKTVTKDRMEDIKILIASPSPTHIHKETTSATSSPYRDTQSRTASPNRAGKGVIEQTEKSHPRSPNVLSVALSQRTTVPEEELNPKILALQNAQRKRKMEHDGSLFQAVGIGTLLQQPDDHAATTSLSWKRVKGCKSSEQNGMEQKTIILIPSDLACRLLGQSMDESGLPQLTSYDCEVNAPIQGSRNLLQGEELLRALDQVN

SMILES | inhibition
CC(C)(C)c1ccc(-c2noc(CCC(=O)NC3CCCC3)n2)cc1 | 70.1%
CC(C)(C)c1ccc(-c2noc(CCC(=O)Nc3ccccc3)n2)cc1 | 43%
CCCCc1ccc(-c2noc(CCC(=O)NC(C)CC)n2)cc1 (stereo not given) | 29.2%
CCNC(=O)CCc1nc(-c2ccc(C(C)(C)C)cc2)no1 | -11.3% and -13.8%
CCN(CC)C(=O)CCc1nc(-c2ccc(C(C)(C)C)cc2)no1 | -20.8% and 47.7%
CC(C)(C)c1ccc(-c2noc(CCC(=O)NCc3ccco3)n2)cc1 | 86.8% and 85.5%
CNC(=O)CCc1nc(-c2ccccc2)no1 | -13.3% and 12%
CCNC(=O)CCc1nc(-c2cccc(F)c2)no1 | -22%
CCCCc1ccc(-c2noc(CCC(=O)NC3CC3)n2)cc1 | 2.18%
CNC(=O)CCc1nc(-c2ccc(C(C)(C)C)cc2)no1 | 21.1%
CCC(C)NC(=O)CCc1nc(-c2ccc(C(C)C)cc2)no1 (stereo not given) | -41.9%
CC(C)(C)c1ccc(-c2noc(CCC(=O)Nc3cccnc3)n2)cc1 | 98.9%
CCNC(=O)CCc1nc(-c2ccccc2Cl)no1 | -17.5%
CNC(=O)CCc1nc(-c2ccc(F)cc2)no1 | -42.8%
CC(C)c1ccc(-c2noc(CCC(=O)NC(C)(C)C)n2)cc1 | -0.968%
CC(C)(C)c1ccc(-c2noc(CCC(N)=O)n2)cc1 | 8.32% and -17.9%
CCC(C)NC(=O)CCc1nc(-c2ccccc2)no1 (stereo not given) | -33.5%
CC(C)(C)c1ccc(-c2noc(CCC(=O)Nc3cccc([N+](=O)[O-])c3)n2)cc1 | 96.4%
CC(C)(C)c1ccc(-c2noc(CCC(=O)O)n2)cc1 | 94.7%
CNC(=O)CCc1nc(-c2ccc(Cl)cc2)no1 | -25.6%
CNC(=O)CCc1nc(-c2ccc(C(C)C)cc2)no1 | -38.5%
CC(C)NC(=O)CCc1nc(-c2ccc(C(C)(C)C)cc2)no1 | 17.3%
CCNC(=O)CCc1nc(-c2ccccc2C)no1 | -25.2%
CCNC(=O)CCc1nc(-c2ccc(OCC)cc2)no1 | -79.8%
CC(C)(C)NC(=O)CCc1nc(-c2ccc(C(C)(C)C)cc2)no1 | 84.3%
CCOc1ccccc1NC(=O)CCc1nc(-c2ccc(C(C)(C)C)cc2)no1 | 54.8%
CC(C)(C)c1ccc(-c2noc(CCC(=O)NCC3CCCO3)n2)cc1 (stereo not given) | -24.5%
CC(C)(C)c1ccc(-c2noc(CCC(=O)N3CCOCC3)n2)cc1 | -34.2%
CC(C)(C)c1ccc(-c2noc(CCC(=O)NC3CCC3)n2)cc1 | 31.6%
CCCCc1ccc(-c2noc(CCC(=O)NC)n2)cc1 | -40.2%
